Source: PubChem BioAssay (Sanford-Burnham Center for Chemical Genomics)
SENP1 FRET inh: SENP1 (human) catalytic domain inhibition; AID 624204; recombinant SENP1 catalytic domain, CyPet-SUMO1-YPet FRET cleavage; inhibition, % at 10 µM; 360,000 compounds, 0.21% hits;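 active = inhibition at least 30% at 10 µM, raw YFP signal under a set limit, fluorescence ratio 0.5 to 1.5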;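 note: 0% = enzyme with DMSO and 100% = no enzyme wells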
Target sequence (Q9P0U3 419-644 limits assumed): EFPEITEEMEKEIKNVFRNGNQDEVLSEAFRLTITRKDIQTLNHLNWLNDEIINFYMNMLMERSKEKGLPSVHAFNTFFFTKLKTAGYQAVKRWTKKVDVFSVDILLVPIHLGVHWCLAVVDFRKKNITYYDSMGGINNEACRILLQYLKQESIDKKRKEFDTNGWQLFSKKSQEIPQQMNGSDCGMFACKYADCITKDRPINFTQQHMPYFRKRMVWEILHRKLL
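Test system: human SENP1 catalytic domain; medium: Tris pH 8 buffer plus EDTA, NaCl, BME, BSA, NP40, catalase; incubation: 50 min reaction at room temperature; technique: FRET, CFP and YFP emission; controls: no-enzyme low control and enzyme-plus-DMSO high control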
EBI2 block: antagonists of human EBI2 receptor; P32249; EBI2 beta-arrestin recruitment, luminescence, 7a,25-OHC stimulated; inhibition, % at 5 µM; 360,000 compounds, 0.81% hits; in the data active = inhibition above about 38%;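 note: enzyme fragment complementation signal reports receptor beta-arrestin coupling in cells; 0% = agonist plus DMSO wells and 100% = wells without agonist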
Target sequence (P32249 whole entry, looked up, the tested form may be a part): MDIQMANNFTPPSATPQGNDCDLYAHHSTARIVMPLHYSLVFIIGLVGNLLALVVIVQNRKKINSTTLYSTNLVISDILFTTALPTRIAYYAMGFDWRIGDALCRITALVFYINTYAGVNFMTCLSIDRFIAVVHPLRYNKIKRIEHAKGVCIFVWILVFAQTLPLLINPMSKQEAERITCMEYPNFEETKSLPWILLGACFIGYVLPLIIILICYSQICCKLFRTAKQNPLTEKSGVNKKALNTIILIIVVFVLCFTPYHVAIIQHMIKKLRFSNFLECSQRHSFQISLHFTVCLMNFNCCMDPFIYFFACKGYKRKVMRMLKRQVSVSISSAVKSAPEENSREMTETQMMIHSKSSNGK
MPTP inh: permeability transition pore inhibition; inhibition, % at 10 µM; isolated mouse mitochondria, Ca2+ swelling absorbance, 30 min; 360,000 compounds, 1.4% hits;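 active = inhibition of 50% or more, scaled per plate between neutral and stimulator controls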;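 note: 0% = DMSO wells given calcium and 100% = 1 mM EGTA wells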
NR3A LBD binder: modulates the human NR3A ligand-binding domain; NR3A LBD differential scanning fluorimetry, Tm shift; 0% = protein alone, 100% = glycine-bound protein; Tm shift relative to glycine control, % at 25 µM; 340,000 compounds, 2.5% hits; AID 1259313;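 active = melting temperature shift of at least 10% of the positive control shift, at one fixed dose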
Starred values were filed as active, the others as inactive; . = not tested or not shown. This is a sample that favours compounds with a hit; in the whole collection about 4.4% have one here.

SMILES	SENP1 FRET inh	EBI2 block	MPTP inh	NR3A LBD binder
CCOP(=O)(OCC)/C(C#N)=C/c1ccc(-c2ccc(F)cc2F)o1	-31	-1	1	13*
CCCCCC[N+](C)(C)CC/C=C1/c2ccccc2Sc2ccc(Cl)cc21	-2	-1	1	-4
O=C(NNC(=O)c1cccnc1SCc1cccc([N+](=O)[O-])c1)c1ccccn1	3	-1	-3	18*
CCc1ccc(S(=O)(=O)NCc2csc(-c3ccccc3)n2)s1	-1	1	-4	-2
O=C(Nc1ccccc1)c1cc(S(=O)(=O)N2CCOCC2)cs1	2	4	-1	1
Cc1ccc(O)c(NC(=O)CSc2n[nH]c(-c3ccccc3)n2)c1	0	-11	2	34*
O=C(Nc1nc(-c2cccs2)cs1)c1ccc(Cl)cc1	-2	19	0	11*
O=C(Nc1ccc(O)cc1)c1ccc2c(c1)C(=O)N(Cc1cccnc1)C2=O	-1	-9	3	2
Cc1ccc(C(=O)Nc2ccnc(-c3cccnc3)n2)cc1	2	23	-2	1
Cc1ccc(C(=O)Nc2cccc(C(=O)N/N=C/c3ccc(O)cc3)c2)cc1	2	-2	0	11*
COc1ccccc1NC(=O)c1ccc(NS(=O)(=O)c2ccc(F)c(Cl)c2)cc1	4	0	20	11*
Cc1ccc(/C=C2\SC(=S)N(C(Cc3ccccc3)C(=O)O)C2=O)cc1 (stereo not drawn)	0	-4	3	24*
Cc1ccc(Cc2c(-c3ccc(Cl)cc3)nc3cc(C)ccn23)cc1	1	24	-2	.
Cc1nc2sc(C(=O)OC(C)C)c(N)c2c(C)c1C	-22	-5	-1	-1
COc1ccc(/C=C2/SC(=O)NC2=O)cc1	0	3	2	2
C#CCOCCOCCOCCNc1nc(N2CCN(C(=O)CCCCCCCCCCNC(=O)[C@H]([C@@H](C)CC)n3cc(CCCCCN)nn3)CC2)nc(N2CCN(C(=O)CCCCCCCCCCNC(=O)[C@H](CO)n3cc(CCCCCN)nn3)CC2)n1	0	3	-4	28*
O=C(N/C=C\c1ccccc1)NCc1ccc(Cl)cc1Cl	0	-5	4	-6
O=[N+]([O-])c1cccc(-n2cc3ccc([N+](=O)[O-])cc3n2)c1	3	-13	0	14*
Cc1nnc(SCC(=O)Nc2ccccc2F)n1-c1ccc(F)cc1	2	-1	0	1
COCCCN1C(=O)/C(=C\c2cccs2)C(C(=O)OC)=C1C	3	2	-1	0
C[C@@H]1CN([C@H](C)CO)C(=O)CCCn2cc(nn2)CO[C@H]1CN(C)C(=O)Nc1ccccc1	0	-10	0	.
O=C(OCn1ncc(Cl)c(Cl)c1=O)c1cccc(C(F)(F)F)c1	2	52*	-1	-1
O=C(NC(=O)N1CCN(C(c2ccccc2)c2ccccc2)CC1)c1ccccc1	-1	27	1	-2
O=C(c1ccc(NC(=S)NCc2ccc(Cl)cc2)cc1)N1CCCCC1	0	-6	3	-4
O=c1c2cc(O)c(O)cc2oc2cc(O)c(C3OC(CO)C(O)C(O)C3O)c(O)c12 (stereo not drawn)	37*	13	0	0
SMILES	SENP1 FRET inh	EBI2 block	MPTP inh	NR3A LBD binder
CC(=O)Nc1ccc(S(=O)(=O)N2CCCN(S(=O)(=O)c3ccc(NC(C)=O)cc3)CC2)cc1	0	-12	2	11*
O=C(CCCc1c[nH]c2ccccc12)Nc1ccc2ccccc2c1	-17	27	3	24*
C=C(C)C(O)Cc1c(OC)ccc(C(=O)/C=C/c2ccc(O)cc2)c1O (stereo not drawn)	9	17	2	25*
O=C1OCCN1C(=O)[C@H]1[C@H](c2ccc([N+](=O)[O-])cc2)C(c2ccccc2)=NN1c1ccc(Br)cc1	2	14	1	9
COc1ccc(CCC(=O)OCC(=O)Nc2ccccc2OC(F)F)cc1OC	-1	-5	-2	-3
O=C(Nc1ccc(Oc2ccc(NC(=O)Nc3ccccc3Cl)cc2)cc1)Nc1ccccc1Cl	0	18	2	22*
CN[C@@H]1[C@H](O)[C@H](NC)[C@H]2O[C@@]3(O)C(=O)C[C@@H](C)O[C@H]3O[C@@H]2[C@H]1O	1	-4	0	8
O=C(Nc1ccc(S(=O)(=O)Nc2nccs2)cc1)c1cc(-c2ccccc2)nc2ccccc12	3	8	-2	11*
Cc1[nH]n(C(N)=S)c(=O)c1N=Nc1cc(-c2ccc(Br)cc2)[nH]n1	-1	12	0	24*
COc1ccc(Cn2c(CCC(=O)Nc3ccccc3OC)nc3cccnc32)cc1	1	5	1	1
Cc1cc(C(=O)OCC(=O)NCCc2ccccc2)c2ccccc2n1	2	-3	1	-1
CCOc1nc(-c2ccc(OC)cc2)ccc1-c1noc(C)n1	-119	19	0	25*
Clc1ccc2c(c1)c1cc(Cl)ccc1n2CN1CCOCC1	2	12	1	11*
CCOc1ccc(NC(=O)c2sc3nc(C)nc(N4CCOCC4)c3c2C)cc1	0	-7	-1	16*
C=CCn1c(=NC(=O)c2ccc(S(=O)(=O)N3CCCc4ccccc43)cc2)sc2cc(S(N)(=O)=O)ccc21	1	13	0	13*
Nc1nc(N)nc(-c2ccc(Oc3ccccc3)cc2)n1	4	-7	-3	0
COc1ccc(C(C)C)cc1S(=O)(=O)N1CCC(C(=O)NCC2CCCO2)CC1 (stereo not drawn)	2	-3	0	11*
COc1ccc(/C=C2\SC(N3CCc4ccccc4C3)=NC2=O)cc1	-4	37	4	12*
CCOC(=O)c1ccccc1NC(=O)CN1CCC(n2nnc3cc(C(F)(F)F)ccc32)CC1	2	23	3	2
CCC(Oc1ccccc1)C(=O)Nc1ccccc1C(=O)N1CCOCC1 (stereo not drawn)	-4	1	-1	13*
CCc1nc2ccccc2c(C(=O)Nc2ccc(F)cc2)c1C	1	5	0	1
CC(NC(=S)NNS(=O)(=O)c1cccc([N+](=O)[O-])c1)c1ccccc1 (stereo not drawn)	0	5	-4	-1
COc1cc(NC(=O)COC(=O)/C=C/c2c(C)nn(-c3ccc(F)cc3)c2Cl)cc(OC)c1	0	16	6	-23
CCCCc1c(C(=O)O)cc(OC)cc1C(=O)O	0	-7	-1	0
CCOc1ccc(N(CC(=O)NCCc2ccccc2)C(=O)c2csnn2)cc1	1	6	0	-3
SMILES	SENP1 FRET inh	EBI2 block	MPTP inh	NR3A LBD binder
CN(C(=O)Nc1ccccc1)n1cnc2ccccc2c1=O	4	0	-1	1
COc1ccc(C(=O)/C=C/c2cn(CC(O)CN3CCOCC3)c3ccccc23)cc1 (stereo not drawn)	-25	-18	0	-1
O=c1c([N+](=O)[O-])c(O)c2ccccc2n1Cc1ccccc1	-2	7	1	10*
COC(=O)c1sc(NC(=O)c2c(C)noc2C)nc1C	-1	-5	1	-26
CC(=O)Nc1ccc(NC(=O)c2nc(S(=O)(=O)Cc3ccccc3)ncc2Cl)cc1	4	0	-3	3
Fc1ccc(-c2ccc(Nc3cccc(F)c3)nn2)cc1	1	17	2	30*
